IDE cell activ = activators of human insulin-degrading enzyme in cells. P14735. HEK cells, FAbeta-B cleavage, fluorescence polarization; 0% vehicle, 100% cell-free pure enzyme wells. activation, % at 5.96 µM. 340,000 compounds, 0.073% hits;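 active means activation above the mean of all tested compounds plus 3 SD, set per screening campaign, cut at about 17% in these data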
Target sequence (P14735 whole entry, looked up): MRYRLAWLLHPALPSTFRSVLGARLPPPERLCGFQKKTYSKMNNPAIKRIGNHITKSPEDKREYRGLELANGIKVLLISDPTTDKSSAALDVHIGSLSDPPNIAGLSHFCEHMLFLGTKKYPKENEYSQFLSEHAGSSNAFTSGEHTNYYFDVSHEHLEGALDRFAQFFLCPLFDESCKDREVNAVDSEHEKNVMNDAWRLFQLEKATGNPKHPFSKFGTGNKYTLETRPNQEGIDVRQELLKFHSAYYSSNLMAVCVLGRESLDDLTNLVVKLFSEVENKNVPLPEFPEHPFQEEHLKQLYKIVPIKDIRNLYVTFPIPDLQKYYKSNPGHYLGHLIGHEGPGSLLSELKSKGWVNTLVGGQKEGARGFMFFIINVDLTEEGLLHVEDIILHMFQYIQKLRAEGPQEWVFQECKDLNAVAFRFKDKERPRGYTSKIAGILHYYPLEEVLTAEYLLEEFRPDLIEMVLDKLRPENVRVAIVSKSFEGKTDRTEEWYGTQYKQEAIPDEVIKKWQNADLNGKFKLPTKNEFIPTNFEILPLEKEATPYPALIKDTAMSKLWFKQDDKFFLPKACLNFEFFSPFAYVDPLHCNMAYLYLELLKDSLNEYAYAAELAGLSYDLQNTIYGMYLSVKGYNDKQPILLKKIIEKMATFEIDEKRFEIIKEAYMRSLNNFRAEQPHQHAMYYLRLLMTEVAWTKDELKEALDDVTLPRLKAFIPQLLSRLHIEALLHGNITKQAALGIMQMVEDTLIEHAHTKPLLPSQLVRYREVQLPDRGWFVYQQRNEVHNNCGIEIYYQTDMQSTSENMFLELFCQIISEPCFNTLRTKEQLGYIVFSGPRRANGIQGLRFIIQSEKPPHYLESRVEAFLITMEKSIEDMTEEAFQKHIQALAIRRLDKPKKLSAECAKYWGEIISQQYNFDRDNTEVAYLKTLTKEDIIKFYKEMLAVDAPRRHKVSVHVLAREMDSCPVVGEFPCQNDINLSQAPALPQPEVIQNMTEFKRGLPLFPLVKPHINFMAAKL
TPT1 inhibitor = blocks Candida albicans tRNA 2'-phosphotransferase. AID 1962. inhibition, % at 5 µM. recombinant caTPT1, FP RNA substrate dephosphorylation. 300,000 compounds, 0.81% hits;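 active means inhibition above the mean of all tested compounds plus 3 SD, set per screening campaign, cut at about 24% in these data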;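 further: plate controls were DMSO alone for no effect and ferristatin control at 100 nM for full effect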
CSN inh = inhibitors of human CSN-mediated cullin deneddylation | Q92905 | Purified CSN, SCF-Nedd8-OG deneddylation, fluorescence polarization | inhibition, % at 12.5 µM | 360,000 compounds, 0.38% hits | AID 651999;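 active means pattern-corrected inhibition above about 35%, with an unprinted fluorescence ratio check between 0.5 and 1.5, limit read from the data, passing the limit was not always enough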;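 further: 0% = enzyme with substrate and 100% = substrate without enzyme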
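Material: human Csn5 produced in HEK293T cells; Input: enzyme 0.24 nM; Reagent: SCFSkp2-Nedd8OG substrate at 10 nM final; Dosing: 12.5 µM compound; Incubation: 90 min reaction at room temperature; Detection: fluorescence polarization of the substrate; Evaluation: % inhibition of substrate cleavage by Csn5; Control set: substrate-only high control, full reaction low control.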
Rpn11 inh = blocks the human proteasome subunit Rpn11; human 26S proteasome, Ub4-pepOG fluorescence polarization; 20S core pre-blocked with epoxomicin; AID 588493; O00487; 360,000 compounds, 0.59% hits; inhibition, % at 20 µM;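 active means inhibition at 20 µM, scaled to each plate's controls, above about 33%, limit read from the data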
IDE inh = inhibitors of human insulin-degrading enzyme in cells; inhibition, % at 5.59 µM; 320,000 compounds, 0.41% hits; HEK cells, FAbetaB cleavage, fluorescence polarization;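 active means percent inhibition above the average of all tested compounds plus 3 SD, set per screening campaign, cut at about 16% in these data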;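 further: IDE supplied by intact live HEK cells; FP after avidin binding of uncleaved biotin substrate so inhibition keeps polarization high; 0% = DMSO wells and 100% = 60 µM reference IDE inhibitor Ii1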
HNF4A DNA FP = change in binding of human HNF4 alpha to DNA; AID 1224865; activity change, % at 10 µM; 360,000 compounds, 0.3% hits; HNF4a-FITC DNA binding, fluorescence polarization, 1 h; P41235; in the data active means activity change above about 30%, passing the limit was not always enough
IDE inh confirm = cellular human IDE inhibition, confirmation. shares compounds with IDE inh. HEK cells, FAbetaB cleavage, fluorescence polarization. inhibition, % at 5.59 µM. 1,200 compounds, 51% hits. AID 435028;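 active means mean inhibition across triplicate wells above the cutoff set by the earlier primary insulin-degrading enzyme screen, cut at about 16% in these data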;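 further: 0% = DMSO wells and 100% = 60 µM reference IDE inhibitor Ii1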
HEK cytotox = HEK cell cytotoxicity, counter-screen for IDE inhibitors | HEK293 cytotoxicity, ATP luminescence | inhibition, % at 5.59 µM | shares compounds with IDE inh | 1,200 compounds, 28% hits; in the data active means inhibition above about 22%;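 further: 0% = vehicle wells and 100% = reference cytotoxic drug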
* marks the source's active call; other numbers are inactive results; . = no result shown. Only some compounds are listed: those with a hit (about 1.7% of all), similar ones and a draw of the others.

SMILES | IDE cell activ | TPT1 inhibitor | CSN inh | Rpn11 inh | IDE inh | HNF4A DNA FP | IDE inh confirm | HEK cytotox
Cc1sc2nc(CSC(C)C(=O)N(C)CC(=O)Nc3ccccc3C(F)(F)F)[nH]c(=O)c2c1C (stereo not given) | 3 | 10 | 1 | 16 | 0 | 6 | . | .
Cc1ccc(NC(=O)c2ccc(=O)n(CC(=O)Nc3ccccc3)n2)cc1 | 7 | 3 | -5 | 0 | 3 | 5 | . | .
Nc1c(C=C2C=CC(=O)C=C2)c(=O)nc2sc(CC(=O)N3CCOCC3)nn12 | 6 | -1 | -4 | 1 | 3 | -4 | . | .
Cc1ccccc1-n1c(SCc2csc(Nc3ccccc3)n2)nnc1-c1cccnc1 | -13 | 1 | 0 | 4 | 21* | 4 | 7 | 20
COc1cc(/C=C(/C#N)c2nc3ccccc3[nH]2)ccc1OCc1ccc(C(=O)O)o1 | -3 | 11 | 1 | 5 | 9 | 5 | . | .
NC(=O)c1ccsc1NC(=O)c1ccc(S(=O)(=O)N2CCCc3ccccc32)cc1 | -2 | 2 | 4 | 13 | 3 | 2 | . | .
Cn1cc(-c2ccccc2C(N)=O)c(=O)c2cc(Cl)ccc21 | -5 | 2 | -5 | 2 | -2 | -6 | . | .
C=CCN(C(=O)COC(=O)c1cc[n+]([O-])cc1)c1nc(-c2ccccc2)cs1 | -26 | . | -5 | -2 | 35* | 0 | 34* | 3
CCN1C(=O)c2cccc3c(N)ccc(c23)C1=O | 0 | -94 | -76 | -259 | 24* | -101 | 61* | 11
O=C(COC(=O)Cc1c(Cl)cccc1Cl)NCc1ccccc1 | . | . | -4 | 1 | . | -3 | . | .
CC(=O)c1ccc(NCC(=O)N2CCN(c3ccccc3)CC2)cc1 | -17 | 3 | 6 | 18 | 21* | -1 | 7 | 9
CCOC(=O)C1=C(C)NC(SCC(=O)OC)=C(C#N)C1c1ccc(C(=O)OC)cc1 (stereo not given) | -1 | 0 | 6 | 0 | 4 | 2 | . | .
Cc1cc(=O)oc2c3c(cc(OCC(=O)NCc4ccncc4)c12)OC(C)(C)CC3 | -19 | -5 | 2 | -6 | 22* | 2 | 13 | 24*
O=C(O)Cn1c2c(c3ccccc31)CSc1ccc(Cl)cc1-2 | -8 | 0 | 2 | -4 | 24* | 1 | 3 | 8
Oc1ccc(Cl)cc1C=Nc1ccc2c3c(cccc13)CC2 | -3 | 1 | 18 | . | 42* | 31 | 0 | 11
O=c1c2c([N+](=O)[O-])cc([N+](=O)[O-])cc2sn1Cc1ccccc1 | -32 | -1 | -2 | 9 | 84* | -2 | 24* | 92*
Clc1ccc(-c2nnc3sc(-c4ccc(Br)o4)nn23)cc1 | 17 | -69 | -82 | -164 | -5 | -96 | . | .
C[n+]1cn(/N=C/c2ccccc2)c2ccccc21 | -1 | -3 | -10 | 0 | -2 | 2 | . | .
CC(/C=C1\SC(=S)N(NC(=O)c2ccc(O)cc2)C1=O)=C\c1ccccc1 | 1 | 0 | 3 | 0 | -5 | -3 | . | .
CC(C)C(NC(=O)c1ccco1)C(=O)OCC(=O)Nc1ccc(C(N)=O)cc1 (stereo not given) | 5 | 0 | 2 | -4 | -1 | 3 | . | .
CCN(C1CCS(=O)(=O)C1)S(=O)(=O)c1ccc(OC)c(OC)c1 (stereo not given) | 3 | 3 | 6 | 2 | 2 | 5 | . | .
COc1cc(OC)c(/C=C2\SC(=O)N(CC(=O)Nc3ccccc3F)C2=O)c(OC)c1 | 2 | -3 | 1 | 2 | -7 | 3 | . | .
Oc1cccc(C=Nc2cccc3ccccc23)c1O | 0 | 5 | 15 | 16 | 0 | -3 | . | .
Cc1cc(NC(=O)CSc2nc3cc(C)c(C)cc3cc2C)no1 | 0 | 1 | 0 | 1 | -1 | -1 | . | .
COC(=O)c1cc(Sc2cccc(Cl)c2Cl)ccn1 | -14 | -1 | -9 | -2 | 19* | 0 | 0 | 12
SMILES | IDE cell activ | TPT1 inhibitor | CSN inh | Rpn11 inh | IDE inh | HNF4A DNA FP | IDE inh confirm | HEK cytotox
CC1CCN(c2ccc3c(c2)S(=O)(=O)c2cccc(C(=O)NCc4cccc(F)c4)c2C3=O)CC1 | -13 | . | 53 | . | 24* | -14 | 32* | 23*
O=C(O)C1c2ccccc2C(=O)N(Cc2ccc(F)cc2)C1c1ccncc1 (stereo not given) | . | -1 | -4 | -5 | 16* | 3 | 6 | 4
OC(CN1CCN(c2ccc(C(F)(F)F)cn2)CC1)c1ccccc1 (stereo not given) | -11 | 1 | -3 | -2 | 20* | -3 | 11 | 20
O=C(Nc1ccc2c(c1)CCC2)C1CCN(c2c3c(nc4ncnn24)CCC3)CC1 | -42 | 1 | -6 | -6 | 42* | -1 | 13 | 51*
N#Cc1ccc(C(=O)Nc2ccc3ccccc3c2)cc1 | -4 | 4 | 4 | 4 | 10 | 0 | . | .
Cc1ccc(NC(=O)Nc2ccnc(-c3cccnc3)n2)cc1 | -9 | 0 | 7 | -4 | 18* | -2 | 4 | 44*
CC(=O)Cc1cc(O)c2ccccc2c1OC(=O)c1ccccc1 | -6 | -2 | 3 | -1 | 43* | -1 | 37* | 14
C=CCn1c(O)c(N=NC(=S)Nc2cccc(OC)c2)c2ccccc21 | -6 | -2 | 1 | 7 | 19* | 3 | 7 | 82*
COC(=O)c1ccc(N2NC(=O)/C(=C/c3cc(OC)c(OC)c(OC)c3)C2=O)cc1 | -2 | 1 | 3 | 1 | -1 | -6 | . | .
O=C1N(Cc2cccc(Cl)c2)C[C@@H]2C[C@@H](c3cccc4ncccc34)N3CCC[C@@]123 | -3 | 0 | -3 | -1 | 13 | 0 | . | .
COc1cc(Cn2c3ccc(NC(=O)NCCc4ccccc4)cc3c(=O)n2C)ccc1F | . | . | 4 | -1 | . | 2 | . | .
Cc1[nH]nc2c1C(c1ccsc1C)C(C#N)=C(N)O2 (stereo not given) | 11 | -3 | 2 | -9 | 3 | 5 | . | .
CC(C)[C@H](NC(=O)c1ccc(C(C)(C)C)cc1)C(=O)N1CCN(Cc2ccc3c(c2)OCO3)CC1 | 1 | . | 1 | -3 | 19* | 2 | 4 | 53*
N#C/C(=C/c1ccc(N2CCOCC2)o1)C(=O)Nc1ccccc1 | -98 | . | -61 | . | . | 210 | . | .
Cc1ccc(N2CCN(CCc3nc4cc(NC(=O)c5ccco5)ccc4n3C)CC2)cc1 | -1 | -3 | -2 | -5 | 19* | 2 | 8 | 21
NC1=NC(=O)/C(=C/c2cccs2)S1 | 3 | 1 | -2 | 0 | 2 | 0 | . | .
CC1=NN(c2ccc(Br)cc2)C(=O)/C1=C/c1ccc(-c2ccccc2C(=O)O)o1 | 2 | -2 | -1 | -4 | -2 | -4 | . | .
COc1cc(/C=C/C(O)=C/C(=O)/C=C/c2ccc(O)cc2)ccc1O | -70 | . | 108 | . | 44* | 122 | 109* | 19

Source: PubChem (several laboratories)
